Reference: ChEMBL document CHEMBL1135355, “Synthesis of novel water soluble benzylazolium prodrugs of lipophilic azole antifungals” (Bioorg Med Chem Lett, 2002)

What was measured:
[1] = tested on: Rattus norvegicus; experiment: Effective dose required to inhibit the systemic Candida albicans infection was determined in rat by intravenous administration; type: functional
Procedure, shortened: (§1)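 Male Fisher rats infected systemically with C. albicans ATCC48130. Dosing at 0, 4, 24 and 48 h post-infection, given iv or po as the line states. ED50 derived on day 14.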

[2] = Conversion rate of the prodrug in human plasma; type: ADME, cell-free
Procedure, shortened: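 Disappearance of prodrug through ester hydrolysis was followed, and the rate was expressed as half-life (T1/2, min).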

[3] = tested on: Rattus norvegicus; experiment: Effective dose required to inhibit the systemic […] infection was determined in rat by peroral administration; type: functional; details: po
Procedure, shortened: (§2)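 Systemic A. fumigatus CF437 infection in male Fisher rats. Treatment twice on day 1, then once daily for the next 4 days, iv or po as the line states. ED50 taken on day 14.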

[4] = tested on: Rattus norvegicus; experiment: Effective dose required to inhibit the pulmonary […] infection was determined in rat by intravenous administration; type: functional
Procedure, shortened: (§3)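 Pulmonary A. fumigatus CF437 model in male Fisher rats immunosuppressed with cortisone acetate before infection. Dosed twice on the first day and once daily over the following 4 days, iv or po as the line states. ED50 determined on day 14.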

[5] = tested on: Rattus norvegicus; experiment: Effective dose required to inhibit the systemic […] infection was determined in rat by intravenous administration; type: functional; procedure, shortened: as §2
[6] = tested on: Rattus norvegicus; experiment: Effective dose required to inhibit the pulmonary […] infection was determined in rat by peroral administration; type: functional; details: po; procedure, shortened: as §3
[7] = Solubility of the prodrug in water was determined; type: physicochemical; details: buffer
[8] = tested on: Rattus norvegicus; experiment: Effective dose required to inhibit the systemic Candida albicans infection was determined in rat by peroral administration; type: functional; details: po; procedure, shortened: as §1

## Cc1cc(C[n+]2cnn(C[C@](O)(c3ccc(F)cc3F)[C@@H](C)c3nc(-c4ccc(C#N)cc4)cs3)c2)cc(C)c1OC(=O)[C@@H]1CCCN1.O=C(O)C(F)(F)F.[Br-]
[1]
  ED50: 3.5 µmol/kg
[2]
  T1/2: 2.1 h
[3]
  ED50: > 55 µmol/kg
[4]
  ED50: 17 µmol/kg
[5]
  ED50: > 35 µmol/kg
[6]
  ED50: 18 µmol/kg
[7]
  Solubility: > 5000 µg/mL
[8]
  ED50: < 2.1 µmol/kg

## CNCC(=O)Oc1c(C)cc(C[n+]2cnn(C[C@](O)(c3ccc(F)cc3F)[C@@H](C)c3nc(-c4ccc(C#N)cc4)cs3)c2)cc1C.Cl.[Br-]
[1]
  ED50: 4.6 µmol/kg
[2]
  T1/2: < 0.033 h
[3]
  ED50: 19 µmol/kg
[4]
  ED50: 8 µmol/kg
[5]
  ED50: 17 µmol/kg
[6]
  ED50: 17 µmol/kg
[7]
  Solubility: 49000 µg/mL
[8]
  ED50: 4.7 µmol/kg

## C[C@@H](c1nc(-c2ccc(C#N)cc2)cs1)[C@](O)(Cn1cncn1)c1ccc(F)cc1F [RAVUCONAZOLE]
[3]
  ED50: 11 µmol/kg
[6]
  ED50: 19 µmol/kg
[7]
  Solubility: < 1 µg/mL
[8]
  ED50: 1.6 µmol/kg
